This is an account of results in ChEMBL document CHEMBL3860039, “Structure-Activity Relationship and Signaling of New Chimeric CXCR4 Agonists” (J Med Chem, 2016).

Holding throughout (type): cell-based
Experiment [1] addresses T1, C-X-C chemokine receptor type 4 (Homo sapiens, UniProt P61073). As to the kind of experiment: Agonist activity at CXCR4 in human REH cells assessed as optimal concentration causing maximum induction of chemotaxis incubated for 3 hrs by transwell migration assay. The gist of the method:
(§1)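 REH acute lymphoblastic B-cell leukaemia cells washed in RPMI; 100 000 cells in RPMI + 0.2% BSA seeded on top of 5 μm pore polycarbonate transwell, peptide dilutions in same medium in bottom chamber; 3 h, 37 °C, 5% CO2. Migrated cells in lower chamber counted by automated counter, expressed as % of seeded cells; peak = concentration giving maximal migration. Three experiments in triplicate.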

For experiment [2], the target named is T1, C-X-C chemokine receptor type 4. The experiment can be described thus: Agonist activity at HA-tagged human CXCR4 receptor expressed in HEK293 cells co-transfected with Galphai1-91-RlucII, Gbeta1, and GFP10-G-gamma1 incubated for 7 mins by Galpha1 protein activation-based BRET assay. The method in brief: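 HEK293 cells (3 × 10^6 per 100 mm dish) co-transfected via polyethylenimine with HA-hCXCR4 plus Gαi1-91-RlucII, Gβ1, GFP10-Gγ1; replated at 24 h, 100 000 cells/well. At 48 h, washed in HBSS/0.1% BSA, exposed to ligand 10−12 to 10−5 M for 7 min, then coelenterazine-400A 5 μM final; BRET2 515/400 nm ratio. EC50 (Gαi dissociation) and Emax from three experiments in triplicate.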
(In general: Bioluminescence resonance energy transfer reports proximity on the nanometre scale.)

Experiment [3] shares this target. The experiment can be described thus: Agonist activity at CXCR4 in human REH cells assessed as induction of chemotaxis incubated for 3 hrs by transwell migration assay. The gist of the method:
as §1

For experiment [4] the target is unchanged. The experiment can be described thus: Displacement of [125I]-CXCL12 from HA-tagged human recombinant CXCR4 expressed in HEK293 cells incubated for 1 hr by gamma-radiation counting analysis. Background: Loss of bound radioactivity is the signal in a displacement assay; it reports binding, not function.

T1 sequence (P61073 whole entry): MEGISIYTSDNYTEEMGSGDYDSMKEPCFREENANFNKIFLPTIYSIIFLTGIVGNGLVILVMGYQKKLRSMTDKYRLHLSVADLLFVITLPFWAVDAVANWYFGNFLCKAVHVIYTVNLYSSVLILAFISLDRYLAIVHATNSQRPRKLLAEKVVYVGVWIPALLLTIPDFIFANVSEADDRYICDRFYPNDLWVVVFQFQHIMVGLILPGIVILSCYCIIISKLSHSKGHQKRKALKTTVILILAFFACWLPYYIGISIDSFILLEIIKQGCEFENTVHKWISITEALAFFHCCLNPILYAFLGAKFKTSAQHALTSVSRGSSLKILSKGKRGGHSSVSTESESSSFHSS

As usually defined, the EC50 is the midpoint of the concentration-response curve. Read a low EC50 as an effect from little substance. For orientation: Emax means the maximal effect, on the per cent scale that the assay sets. What is called IC50 is the midpoint of a concentration-inhibition curve. For `CC(C)C[C@H](NC(=O)[C@H](CO)NC(=O)[C@@H](NC(=O)[C@@H]1CCCN1C(=O)[C@@H](N)CCCCN)C(C)C)C(=O)N[C@@H](CO)C(=O)N[C@@H](Cc1ccccc1)C(=O)N[C@@H](CCCNC(=N)N)C(=O)N[C@@H](CO)C(=O)N[C@@H](C)C(=O)NCCCC[C@H](NC(=O)[C@@H]1CSSC[C@H](NC(=O)[C@H](Cc2ccc3ccccc3c2)NC(=O)[C@H](CCCNC(=N)N)NC(=O)[C@@H](N)CCCNC(=N)N)C(=O)N[C@@H](Cc2ccc(O)cc2)C(=O)N[C@@H](CCCNC(=N)N)C(=O)N[C@@H](CCCCN)C(=O)N[C@H](CCCCN)C(=O)N2CCC[C@H]2C(=O)N[C@@H](Cc2ccc(O)cc2)C(=O)N[C@@H](CCCNC(=N)N)C(=O)N[C@@H](CCCNC(=N)N)C(=O)N1)C(=O)O`, the Activity in experiment [1] was found to be 10 nM. In experiment [2], this molecule showed an EC50 of 65 nM and an Emax of 41%. In addition, in experiment [3], the %max was determined as 16%. Moreover, the IC50 in experiment [4] was determined as 69 nM.
With `CC(C)C[C@H](NC(=O)[C@H](CO)NC(=O)[C@H](C/C=C/c1ccccc1)NC(=O)[C@@H]1CCCN1C(=O)[C@@H](N)CCCCN)C(=O)N[C@@H](CO)C(=O)N[C@@H](Cc1ccc(O)cc1)C(=O)N[C@@H](CCCNC(=N)N)C(=O)N[C@@H](CO)C(=O)N[C@@H](C)C(=O)NCCCC[C@H](NC(=O)[C@@H]1CSSC[C@H](NC(=O)[C@H](Cc2ccc3ccccc3c2)NC(=O)[C@H](CCCNC(=N)N)NC(=O)[C@@H](N)CCCNC(=N)N)C(=O)N[C@@H](Cc2ccc(O)cc2)C(=O)N[C@@H](CCCNC(=N)N)C(=O)N[C@@H](CCCCN)C(=O)N[C@H](CCCCN)C(=O)N2CCC[C@H]2C(=O)N[C@@H](Cc2ccc(O)cc2)C(=O)N[C@@H](CCCNC(=N)N)C(=O)N[C@@H](CCCNC(=N)N)C(=O)N1)C(=O)O`, in experiment [1], the Activity stood at 10 nM. In experiment [2], this molecule registered an EC50 of 50 nM and an Emax of 70%. In addition, the %max in experiment [3] came to 70%. For the same molecule, the IC50 in experiment [4] is 31 nM.
As for `CC(C)C[C@H](NC(=O)[C@H](CO)NC(=O)[C@@H](NC(=O)[C@@H]1CCCN1C(=O)[C@@H](N)CCCCN)C(C)C)C(=O)N[C@@H](CO)C(=O)N[C@@H](Cc1ccc(N)cc1)C(=O)N[C@@H](CCCNC(=N)N)C(=O)N[C@@H](CO)C(=O)N[C@@H](C)C(=O)NCCCC[C@H](NC(=O)[C@@H]1CSSC[C@H](NC(=O)[C@H](Cc2ccc3ccccc3c2)NC(=O)[C@H](CCCNC(=N)N)NC(=O)[C@@H](N)CCCNC(=N)N)C(=O)N[C@@H](Cc2ccc(O)cc2)C(=O)N[C@@H](CCCNC(=N)N)C(=O)N[C@@H](CCCCN)C(=O)N[C@H](CCCCN)C(=O)N2CCC[C@H]2C(=O)N[C@@H](Cc2ccc(O)cc2)C(=O)N[C@@H](CCCNC(=N)N)C(=O)N[C@@H](CCCNC(=N)N)C(=O)N1)C(=O)O`, in experiment [1], the Activity was determined as 10 nM. Besides, in experiment [2], the EC50 is 83 nM and the Emax turned out to be 33%. Also, the %max in experiment [3] is 27%. In addition, the IC50 in experiment [4] was found to be 94 nM.
Take `CC(C)C[C@H](NC(=O)[C@H](CO)NC(=O)[C@@H](NC(=O)[C@@H]1CCCN1C(=O)[C@@H](N)CCCCN)C(C)C)C(=O)N[C@@H](CO)C(=O)N[C@@H](Cc1ccc(OCc2ccccc2)cc1)C(=O)N[C@@H](CCCNC(=N)N)C(=O)N[C@@H](CO)C(=O)N[C@@H](C)C(=O)NCCCC[C@H](NC(=O)[C@@H]1CSSC[C@H](NC(=O)[C@H](Cc2ccc3ccccc3c2)NC(=O)[C@H](CCCNC(=N)N)NC(=O)[C@@H](N)CCCNC(=N)N)C(=O)N[C@@H](Cc2ccc(O)cc2)C(=O)N[C@@H](CCCNC(=N)N)C(=O)N[C@@H](CCCCN)C(=O)N[C@H](CCCCN)C(=O)N2CCC[C@H]2C(=O)N[C@@H](Cc2ccc(O)cc2)C(=O)N[C@@H](CCCNC(=N)N)C(=O)N[C@@H](CCCNC(=N)N)C(=O)N1)C(=O)O`: in experiment [1], the Activity worked out at 100 nM. In experiment [2], the EC50 stood at 138 nM and the Emax came out at 79%. In experiment [3], the %max was 76%. In experiment [4], the IC50 worked out at 102 nM.
In the same order, the values of `CC(C)C[C@H](NC(=O)[C@H](CO)NC(=O)[C@@H](NC(=O)[C@@H]1CCCN1C(=O)[C@@H](N)CCCCN)C(C)C)C(=O)N[C@@H](CO)C(=O)N[C@@H](Cc1ccc(F)cc1)C(=O)N[C@@H](CCCNC(=N)N)C(=O)N[C@@H](CO)C(=O)N[C@@H](C)C(=O)NCCCC[C@H](NC(=O)[C@@H]1CSSC[C@H](NC(=O)[C@H](Cc2ccc3ccccc3c2)NC(=O)[C@H](CCCNC(=N)N)NC(=O)[C@@H](N)CCCNC(=N)N)C(=O)N[C@@H](Cc2ccc(O)cc2)C(=O)N[C@@H](CCCNC(=N)N)C(=O)N[C@@H](CCCCN)C(=O)N[C@H](CCCCN)C(=O)N2CCC[C@H]2C(=O)N[C@@H](Cc2ccc(O)cc2)C(=O)N[C@@H](CCCNC(=N)N)C(=O)N[C@@H](CCCNC(=N)N)C(=O)N1)C(=O)O` are 10 nM, 83 nM, 60%, 43% and 78 nM.
In the same order, the values of `CC(C)C[C@H](NC(=O)[C@H](CO)NC(=O)[C@H](Cc1ccc2cc3ccccc3cc2c1)NC(=O)[C@@H]1CCCN1C(=O)[C@@H](N)CCCCN)C(=O)N[C@@H](CO)C(=O)N[C@@H](Cc1ccc(O)cc1)C(=O)N[C@@H](CCCNC(=N)N)C(=O)N[C@@H](CO)C(=O)N[C@@H](C)C(=O)NCCCC[C@H](NC(=O)[C@@H]1CSSC[C@H](NC(=O)[C@H](Cc2ccc3ccccc3c2)NC(=O)[C@H](CCCNC(=N)N)NC(=O)[C@@H](N)CCCNC(=N)N)C(=O)N[C@@H](Cc2ccc(O)cc2)C(=O)N[C@@H](CCCNC(=N)N)C(=O)N[C@@H](CCCCN)C(=O)N[C@H](CCCCN)C(=O)N2CCC[C@H]2C(=O)N[C@@H](Cc2ccc(O)cc2)C(=O)N[C@@H](CCCNC(=N)N)C(=O)N[C@@H](CCCNC(=N)N)C(=O)N1)C(=O)O` are 10 nM, 81 nM, 68%, 75% and 48 nM.
On to `CC(C)C[C@H](NC(=O)[C@H](CO)NC(=O)[C@H](C)NC(=O)[C@@H]1CCCN1C(=O)[C@@H](N)CCCCN)C(=O)N[C@@H](CO)C(=O)N[C@@H](Cc1ccc(O)cc1)C(=O)N[C@@H](CCCNC(=N)N)C(=O)N[C@@H](CO)C(=O)N[C@@H](C)C(=O)NCCCC[C@H](NC(=O)[C@@H]1CSSC[C@H](NC(=O)[C@H](Cc2ccc3ccccc3c2)NC(=O)[C@H](CCCNC(=N)N)NC(=O)[C@@H](N)CCCNC(=N)N)C(=O)N[C@@H](Cc2ccc(O)cc2)C(=O)N[C@@H](CCCNC(=N)N)C(=O)N[C@@H](CCCCN)C(=O)N[C@H](CCCCN)C(=O)N2CCC[C@H]2C(=O)N[C@@H](Cc2ccc(O)cc2)C(=O)N[C@@H](CCCNC(=N)N)C(=O)N[C@@H](CCCNC(=N)N)C(=O)N1)C(=O)O`, for which the Activity in experiment [1] came out at 10 nM. In experiment [2], this molecule showed a concentration giving a half-maximal response (EC50) of 92 nM and an Emax of 50%. In addition, the %max in experiment [3] is 30%. Besides, the IC50 in experiment [4] was 56 nM.
Regarding `CC(C)C[C@H](NC(=O)[C@H](CO)NC(=O)[C@@H](NC(=O)[C@@H]1CCCN1C(=O)[C@@H](N)CCCCN)C(C)(C)C)C(=O)N[C@@H](CO)C(=O)N[C@@H](Cc1ccc(O)cc1)C(=O)N[C@@H](CCCNC(=N)N)C(=O)N[C@@H](CO)C(=O)N[C@@H](C)C(=O)NCCCC[C@H](NC(=O)[C@@H]1CSSC[C@H](NC(=O)[C@H](Cc2ccc3ccccc3c2)NC(=O)[C@H](CCCNC(=N)N)NC(=O)[C@@H](N)CCCNC(=N)N)C(=O)N[C@@H](Cc2ccc(O)cc2)C(=O)N[C@@H](CCCNC(=N)N)C(=O)N[C@@H](CCCCN)C(=O)N[C@H](CCCCN)C(=O)N2CCC[C@H]2C(=O)N[C@@H](Cc2ccc(O)cc2)C(=O)N[C@@H](CCCNC(=N)N)C(=O)N[C@@H](CCCNC(=N)N)C(=O)N1)C(=O)O`, the Activity in experiment [1] turned out to be 100 nM. In experiment [2], this molecule came in with an EC50 of 15 nM and an Emax of 36%. Further, the %max in experiment [3] worked out at 21%. In addition, the IC50 in experiment [4] worked out at 84 nM.
`CC(C)C[C@H](NC(=O)[C@H](CO)NC(=O)[C@@H](NC(=O)[C@@H]1CCCN1C(=O)[C@@H](N)CCCCN)C(C)C)C(=O)N[C@@H](CO)C(=O)N[C@@H](Cc1ccc(C(=O)c2ccccc2)cc1)C(=O)N[C@@H](CCCNC(=N)N)C(=O)N[C@@H](CO)C(=O)N[C@@H](C)C(=O)NCCCC[C@H](NC(=O)[C@@H]1CSSC[C@H](NC(=O)[C@H](Cc2ccc3ccccc3c2)NC(=O)[C@H](CCCNC(=N)N)NC(=O)[C@@H](N)CCCNC(=N)N)C(=O)N[C@@H](Cc2ccc(O)cc2)C(=O)N[C@@H](CCCNC(=N)N)C(=O)N[C@@H](CCCCN)C(=O)N[C@H](CCCCN)C(=O)N2CCC[C@H]2C(=O)N[C@@H](Cc2ccc(O)cc2)C(=O)N[C@@H](CCCNC(=N)N)C(=O)N[C@@H](CCCNC(=N)N)C(=O)N1)C(=O)O`: the Activity in experiment [1] amounted to 10 nM. In experiment [2], this molecule had an EC50 of 76 nM and an Emax of 90%. The %max in experiment [3] stood at 69%. Besides, in experiment [4], the IC50 came out at 34 nM.
In experiment [2], `CC(C)C[C@H](NC(=O)[C@H](CO)NC(=O)[C@@H](NC(=O)[C@@H]1CCCN1C(=O)[C@@H](N)CCCCN)C(C)C)C(=O)N[C@@H](CO)C(=O)N[C@@H](Cc1ccc(O)cc1)C(=O)NCCOCCOCCOCCC(=O)NCCCC[C@H](NC(=O)[C@@H]1CSSC[C@H](NC(=O)[C@H](Cc2ccc3ccccc3c2)NC(=O)[C@H](CCCNC(=N)N)NC(=O)[C@@H](N)CCCNC(=N)N)C(=O)N[C@@H](Cc2ccc(O)cc2)C(=O)N[C@@H](CCCNC(=N)N)C(=O)N[C@@H](CCCCN)C(=O)N[C@H](CCCCN)C(=O)N2CCC[C@H]2C(=O)N[C@@H](Cc2ccc(O)cc2)C(=O)N[C@@H](CCCNC(=N)N)C(=O)N[C@@H](CCCNC(=N)N)C(=O)N1)C(=O)O` came in with an EC50 of 61 nM and an Emax of 24%. Moreover, the IC50 in experiment [4] was 437 nM.
